Source: ChEMBL document CHEMBL5058577, “EUbOPEN Chemogenomics Library 2 (Multiplex)” (2022)

Test system: Fibroblast
Assay: Multiplex assay against human fibroblast
Format: toxicity, cell-based
In short: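 Per cents of healthy-nucleus cells form the tubulin, mitochondrial-mass and membrane-permeability phenotype values. Live cells were stained at seeding with Hoechst33342, BioTracker Green Microtubule Cytoskeleton Dye, MitoTracker Red and Annexin V Alexa Fluor 680. After compound addition they were imaged on a CQ1 microscope at 37°C and 5% CO2, and CellPathfinder machine-learning gating split them into Hoechst high-intensity objects or normal cells, normal cells into healthy, pyknosed or fragmented nuclei, and pyknosed cells into mitotic or apoptotic.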

[1] = 12 h, 1 µM, compound concentration 1 uM, replicate 1
[2] = 12 h, 1 µM, compound concentration 1 uM, replicate 2
[3] = 12 h, 10 µM, compound concentration 10 uM, replicate 1
[4] = 12 h, 10 µM, compound concentration 10 uM, replicate 2
[5] = 24 h, 1 µM, compound concentration 1 uM, replicate 1
[6] = 24 h, 1 µM, compound concentration 1 uM, replicate 2
[7] = 24 h, 10 µM, compound concentration 10 uM, replicate 1
[8] = 24 h, 10 µM, compound concentration 10 uM, replicate 2
[9] = 48 h, 1 µM, compound concentration 1 uM, replicate 1
[10] = 48 h, 1 µM, compound concentration 1 uM, replicate 2
[11] = 48 h, 10 µM, compound concentration 10 uM, replicate 1
[12] = 48 h, 10 µM, compound concentration 10 uM, replicate 2

O=C(NCCN1CCC(n2c(=O)[nH]c3cc(Cl)ccc32)CC1)c1ccc(F)cc1 [HALOPEMIDE]
Population Apoptotic (%) [1]: 32%
Population Fragmented Nuclei (%) [1]: 11%
Population Healthy Nuclei (%) [1]: 62%
Population Hoechst High Intensity Objects (%) [1]: 0%
Population Membrane Permeable-Phenotype (%) [1]: 1%
Population Mitochondria Different-Phenotype (%) [1]: 10%
Population Mitotic Cells (%) [1]: 67%
Population Normal (%) [1]: 99%
Population Pyknosed Nuclei (%) [1]: 26%
Population Tubulin-Different-Phenotype (%) [1]: 29%
Total Cell Count [1]: 120
Population Apoptotic (%) [2]: 44%
Population Fragmented Nuclei (%) [2]: 27%
Population Healthy Nuclei (%) [2]: 43%
Population Hoechst High Intensity Objects (%) [2]: 7%
Population Membrane Permeable-Phenotype (%) [2]: 10%
Population Mitochondria Different-Phenotype (%) [2]: 0%
Population Mitotic Cells (%) [2]: 56%
Population Normal (%) [2]: 92%
Population Pyknosed Nuclei (%) [2]: 29%
Population Tubulin-Different-Phenotype (%) [2]: 56%
Total Cell Count [2]: 92
Population Apoptotic (%) [3]: 55%
Population Fragmented Nuclei (%) [3]: 15%
Population Healthy Nuclei (%) [3]: 54%
Population Hoechst High Intensity Objects (%) [3]: 3%
Population Membrane Permeable-Phenotype (%) [3]: 0%
Population Mitochondria Different-Phenotype (%) [3]: 17%
Population Mitotic Cells (%) [3]: 44%
Population Normal (%) [3]: 96%
Population Pyknosed Nuclei (%) [3]: 30%
Population Tubulin-Different-Phenotype (%) [3]: 77%
Total Cell Count [3]: 204
Population Apoptotic (%) [4]: 31%
Population Fragmented Nuclei (%) [4]: 24%
Population Healthy Nuclei (%) [4]: 34%
Population Hoechst High Intensity Objects (%) [4]: 4%
Population Membrane Permeable-Phenotype (%) [4]: 6%
Population Mitochondria Different-Phenotype (%) [4]: 14%
Population Mitotic Cells (%) [4]: 68%
Population Normal (%) [4]: 95%
Population Pyknosed Nuclei (%) [4]: 41%
Population Tubulin-Different-Phenotype (%) [4]: 87%
Total Cell Count [4]: 148
Population Apoptotic (%) [5]: 58%
Population Fragmented Nuclei (%) [5]: 16%
Population Healthy Nuclei (%) [5]: 69%
Population Hoechst High Intensity Objects (%) [5]: 3%
Population Membrane Permeable-Phenotype (%) [5]: 1%
Population Mitochondria Different-Phenotype (%) [5]: 9%
Population Mitotic Cells (%) [5]: 41%
Population Normal (%) [5]: 96%
Population Pyknosed Nuclei (%) [5]: 13%
Population Tubulin-Different-Phenotype (%) [5]: 38%
Total Cell Count [5]: 128
Population Apoptotic (%) [6]: 37%
Population Fragmented Nuclei (%) [6]: 32%
Population Healthy Nuclei (%) [6]: 41%
Population Hoechst High Intensity Objects (%) [6]: 10%
Population Membrane Permeable-Phenotype (%) [6]: 5%
Population Mitochondria Different-Phenotype (%) [6]: 8%
Population Mitotic Cells (%) [6]: 62%
Population Normal (%) [6]: 90%
Population Pyknosed Nuclei (%) [6]: 26%
Population Tubulin-Different-Phenotype (%) [6]: 59%
Total Cell Count [6]: 100
Population Apoptotic (%) [7]: 67%
Population Fragmented Nuclei (%) [7]: 23%
Population Healthy Nuclei (%) [7]: 51%
Population Hoechst High Intensity Objects (%) [7]: 5%
Population Membrane Permeable-Phenotype (%) [7]: 0%
Population Mitochondria Different-Phenotype (%) [7]: 28%
Population Mitotic Cells (%) [7]: 32%
Population Normal (%) [7]: 95%
Population Pyknosed Nuclei (%) [7]: 24%
Population Tubulin-Different-Phenotype (%) [7]: 78%
Total Cell Count [7]: 220
Population Apoptotic (%) [8]: 41%
Population Fragmented Nuclei (%) [8]: 26%
Population Healthy Nuclei (%) [8]: 38%
Population Hoechst High Intensity Objects (%) [8]: 6%
Population Membrane Permeable-Phenotype (%) [8]: 12%
Population Mitochondria Different-Phenotype (%) [8]: 32%
Population Mitotic Cells (%) [8]: 58%
Population Normal (%) [8]: 93%
Population Pyknosed Nuclei (%) [8]: 35%
Population Tubulin-Different-Phenotype (%) [8]: 94%
Total Cell Count [8]: 140
Population Apoptotic (%) [9]: 52%
Population Fragmented Nuclei (%) [9]: 14%
Population Healthy Nuclei (%) [9]: 68%
Population Hoechst High Intensity Objects (%) [9]: 3%
Population Membrane Permeable-Phenotype (%) [9]: 4%
Population Mitochondria Different-Phenotype (%) [9]: 7%
Population Mitotic Cells (%) [9]: 47%
Population Normal (%) [9]: 96%
Population Pyknosed Nuclei (%) [9]: 17%
Population Tubulin-Different-Phenotype (%) [9]: 36%
Total Cell Count [9]: 128
Population Apoptotic (%) [10]: 35%
Population Fragmented Nuclei (%) [10]: 38%
Population Healthy Nuclei (%) [10]: 43%
Population Hoechst High Intensity Objects (%) [10]: 4%
Population Membrane Permeable-Phenotype (%) [10]: 14%
Population Mitochondria Different-Phenotype (%) [10]: 4%
Population Mitotic Cells (%) [10]: 64%
Population Normal (%) [10]: 95%
Population Tubulin-Different-Phenotype (%) [10]: 63%
Total Cell Count [10]: 99
Population Apoptotic (%) [11]: 80%
Population Fragmented Nuclei (%) [11]: 32%
Population Healthy Nuclei (%) [11]: 50%
Population Hoechst High Intensity Objects (%) [11]: 10%
Population Membrane Permeable-Phenotype (%) [11]: 0%
Population Mitochondria Different-Phenotype (%) [11]: 35%
Population Mitotic Cells (%) [11]: 19%
Population Normal (%) [11]: 89%
Population Pyknosed Nuclei (%) [11]: 17%
Population Tubulin-Different-Phenotype (%) [11]: 77%
Total Cell Count [11]: 229
Population Apoptotic (%) [12]: 48%
Population Fragmented Nuclei (%) [12]: 35%
Population Healthy Nuclei (%) [12]: 45%
Population Hoechst High Intensity Objects (%) [12]: 5%
Population Membrane Permeable-Phenotype (%) [12]: 10%
Population Mitochondria Different-Phenotype (%) [12]: 15%
Population Mitotic Cells (%) [12]: 52%
Population Normal (%) [12]: 94%
Population Pyknosed Nuclei (%) [12]: 19%
Population Tubulin-Different-Phenotype (%) [12]: 96%
Total Cell Count [12]: 136
